Among the data in ChEMBL document CHEMBL1152541, “Staurosporine tethered peptide ligands that target cAMP-dependent protein kinase (PKA): optimization and selectivity profiling” (Bioorg Med Chem, 2009) are Activity and Selectivity ratio values, retold here.

Assay [1] addresses Phosphatidylinositol 4-phosphate 3-kinase C2 domain-containing subunit beta (Homo sapiens) (UniProt O00750). As to the kind of experiment: Binding affinity to human PIK3C2beta at 500 nM by cell-based competition binding assay relative to control in presence of DTT.
Assay [2] addresses Phosphatidylinositol 4,5-bisphosphate 3-kinase catalytic subunit alpha isoform (Homo sapiens) (UniProt P42336). Kind of assay: Binding affinity to human PIK3Calpha at 500 nM by cell-based competition binding assay relative to control in presence of DTT.
Assay [3] addresses Cyclin-dependent kinase 3 (Homo sapiens) (UniProt Q00526). Kind of assay: Binding affinity to human CDK3 at 500 nM by cell-based competition binding assay relative to control in presence of DTT. The procedure, abridged: (§1)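 Kinase binding profiling ran on a commercial (Ambit) competitive binding screen against a panel of 90 kinases. The screen used reducing conditions with 7.5 mM DTT. To withstand the DTT, the bivalent ligand was tested as its amide isostere, with the disulfide replaced. A staurosporine derivative carrying a 3 β-alanine linker was run as the reference compound.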

Assay [4] concerns the target T1, Serine/threonine-protein kinase Chk1 (Homo sapiens) (UniProt O14757).
T1 sequence (whole entry): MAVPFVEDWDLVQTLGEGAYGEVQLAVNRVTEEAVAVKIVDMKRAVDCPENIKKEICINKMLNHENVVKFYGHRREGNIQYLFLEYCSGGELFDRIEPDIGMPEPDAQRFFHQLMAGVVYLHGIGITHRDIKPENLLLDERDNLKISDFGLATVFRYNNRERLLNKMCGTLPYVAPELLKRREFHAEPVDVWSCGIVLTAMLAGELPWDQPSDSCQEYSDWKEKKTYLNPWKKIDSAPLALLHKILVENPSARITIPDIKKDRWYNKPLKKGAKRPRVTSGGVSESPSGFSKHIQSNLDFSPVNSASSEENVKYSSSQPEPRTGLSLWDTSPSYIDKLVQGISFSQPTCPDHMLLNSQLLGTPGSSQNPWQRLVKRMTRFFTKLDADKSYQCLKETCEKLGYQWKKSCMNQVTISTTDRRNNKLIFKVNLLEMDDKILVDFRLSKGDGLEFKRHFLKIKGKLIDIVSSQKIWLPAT
Kind of assay: Ratio of compound to staurosporine binding affinity to CHK1 in presence of DTT.

Assay [5] has as its target MAP kinase-activated protein kinase 2 (Homo sapiens) (UniProt P49137). As to the kind of experiment: Binding affinity to human MAPKAPK2 at 500 nM by cell-based competition binding assay relative to control in presence of DTT. The procedure, abridged: (§2)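 Competition binding screen (Ambit) across a panel of 90 kinases, scoring test ligand displacement of each kinase's binding relative to control. The screen ran under reducing conditions with 7.5 mM DTT.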

The target in assay [6] is MAP kinase-interacting serine/threonine-protein kinase 1 (Homo sapiens) (UniProt Q9BUB5). Kind of assay: Binding affinity to human MKNK1 at 500 nM by cell-based competition binding assay relative to control in presence of DTT.
The target in assay [7] is Serine/threonine-protein kinase PAK 4 (Homo sapiens) (UniProt O96013). Kind of assay: Binding affinity to human PAK4 at 500 nM by cell-based competition binding assay relative to control in presence of DTT.
Serine/threonine-protein kinase PAK 4 (Homo sapiens), sequence (O96013 whole entry, looked up): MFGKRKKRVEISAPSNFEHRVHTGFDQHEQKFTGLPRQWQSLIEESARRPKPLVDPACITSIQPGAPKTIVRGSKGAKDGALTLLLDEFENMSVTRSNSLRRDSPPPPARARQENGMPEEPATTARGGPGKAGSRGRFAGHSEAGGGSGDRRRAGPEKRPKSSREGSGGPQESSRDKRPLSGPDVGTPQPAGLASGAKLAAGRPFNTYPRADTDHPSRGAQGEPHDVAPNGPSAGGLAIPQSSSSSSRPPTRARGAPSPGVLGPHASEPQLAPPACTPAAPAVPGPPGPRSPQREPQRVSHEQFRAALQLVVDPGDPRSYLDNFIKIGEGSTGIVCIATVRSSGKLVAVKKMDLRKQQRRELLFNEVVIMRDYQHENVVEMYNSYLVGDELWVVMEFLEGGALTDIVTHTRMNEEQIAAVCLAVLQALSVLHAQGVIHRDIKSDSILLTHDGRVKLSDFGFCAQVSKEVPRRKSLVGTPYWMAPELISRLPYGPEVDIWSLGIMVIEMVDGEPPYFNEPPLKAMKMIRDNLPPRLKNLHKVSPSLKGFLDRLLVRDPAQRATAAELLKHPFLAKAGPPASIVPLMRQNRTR
The target in assay [8] is Cyclin-dependent kinase 16 (Homo sapiens) (UniProt Q00536). Kind of assay: Binding affinity to human PCTK1 at 500 nM by cell-based competition binding assay relative to control in presence of DTT.
Cyclin-dependent kinase 16 (Homo sapiens), sequence (Q00536 whole entry): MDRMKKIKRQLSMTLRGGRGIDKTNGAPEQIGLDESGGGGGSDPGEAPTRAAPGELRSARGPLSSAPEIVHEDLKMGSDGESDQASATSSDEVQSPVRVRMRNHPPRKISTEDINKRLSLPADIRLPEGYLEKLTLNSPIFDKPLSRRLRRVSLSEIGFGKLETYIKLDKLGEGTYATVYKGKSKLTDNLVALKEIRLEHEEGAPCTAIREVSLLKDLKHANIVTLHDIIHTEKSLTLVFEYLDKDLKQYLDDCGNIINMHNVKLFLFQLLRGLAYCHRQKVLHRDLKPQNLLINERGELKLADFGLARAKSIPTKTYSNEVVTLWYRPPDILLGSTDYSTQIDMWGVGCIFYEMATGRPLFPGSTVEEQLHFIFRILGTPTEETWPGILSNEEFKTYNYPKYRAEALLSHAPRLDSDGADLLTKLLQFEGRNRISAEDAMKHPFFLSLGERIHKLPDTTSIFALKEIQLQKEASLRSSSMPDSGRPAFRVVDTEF
Assay [9] deals with T2, Serine/threonine-protein kinase DCLK1 (Homo sapiens) (UniProt O15075).
T2 sequence (whole entry): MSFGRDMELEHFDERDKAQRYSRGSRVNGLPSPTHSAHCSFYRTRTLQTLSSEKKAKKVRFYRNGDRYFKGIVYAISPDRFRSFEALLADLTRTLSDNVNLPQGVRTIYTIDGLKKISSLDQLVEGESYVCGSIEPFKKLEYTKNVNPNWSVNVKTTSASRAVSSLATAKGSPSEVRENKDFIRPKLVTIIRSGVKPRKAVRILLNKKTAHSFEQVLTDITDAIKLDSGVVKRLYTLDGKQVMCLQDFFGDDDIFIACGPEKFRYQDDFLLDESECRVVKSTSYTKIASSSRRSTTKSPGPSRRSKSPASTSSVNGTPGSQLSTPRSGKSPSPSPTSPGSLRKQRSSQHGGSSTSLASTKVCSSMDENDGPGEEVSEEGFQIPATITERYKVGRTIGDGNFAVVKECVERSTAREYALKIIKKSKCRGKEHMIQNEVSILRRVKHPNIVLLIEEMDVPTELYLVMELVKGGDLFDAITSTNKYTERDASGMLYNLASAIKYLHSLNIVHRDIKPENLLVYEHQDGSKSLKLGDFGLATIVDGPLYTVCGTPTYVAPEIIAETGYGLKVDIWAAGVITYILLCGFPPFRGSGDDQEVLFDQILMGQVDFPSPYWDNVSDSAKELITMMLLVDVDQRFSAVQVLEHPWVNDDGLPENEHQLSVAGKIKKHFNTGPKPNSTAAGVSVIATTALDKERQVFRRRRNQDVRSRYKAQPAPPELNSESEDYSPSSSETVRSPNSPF
As to the kind of experiment: Binding affinity to human DCAMKL1 at 200 nM by cell-based competition binding assay relative to control in presence of DTT. In outline:
(§3)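 Commercial (Ambit) competitive kinase-binding panel of 90 kinases measured the binding profile. Run under reducing conditions of 7.5 mM DTT. Binding is expressed relative to control.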

For assay [10], the target named is Epidermal growth factor receptor (Homo sapiens) (UniProt P00533). As to the kind of experiment: Binding affinity to human EGFR at 200 nM by cell-based competition binding assay relative to control in presence of DTT. In outline:
as §3

Assay [11] addresses Receptor tyrosine-protein kinase erbB-4 (Homo sapiens) (UniProt Q15303). As to the kind of experiment: Binding affinity to human ERBB4 at 200 nM by cell-based competition binding assay relative to control in presence of DTT. In outline:
as §3

For assay [12], the system named is Mast/stem cell growth factor receptor Kit (Homo sapiens), P10721 [D816V]. As to the kind of experiment: Binding affinity to human KIT D816V mutant at 200 nM by cell-based competition binding assay relative to control in presence of DTT. In outline:
as §2

Assay [13] addresses Serine/threonine-protein kinase PAK 4 (Homo sapiens) (UniProt O96013). As to the kind of experiment: Binding affinity to human PAK4 at 200 nM by cell-based competition binding assay relative to control in presence of DTT.
Assay [14] addresses Cyclin-dependent kinase 19 (Homo sapiens) (UniProt Q9BWU1). As to the kind of experiment: Binding affinity to human CDK11 at 200 nM by cell-based competition binding assay relative to control in presence of DTT. The procedure, abridged:
as §1

The target in assay [15] is Tyrosine-protein kinase receptor UFO (Homo sapiens) (UniProt P30530). Kind of assay: Binding affinity to human AXL at 50 nM by cell-based competition binding assay relative to control in presence of DTT. In outline: as §1
Tyrosine-protein kinase receptor UFO (Homo sapiens), sequence (P30530 whole entry): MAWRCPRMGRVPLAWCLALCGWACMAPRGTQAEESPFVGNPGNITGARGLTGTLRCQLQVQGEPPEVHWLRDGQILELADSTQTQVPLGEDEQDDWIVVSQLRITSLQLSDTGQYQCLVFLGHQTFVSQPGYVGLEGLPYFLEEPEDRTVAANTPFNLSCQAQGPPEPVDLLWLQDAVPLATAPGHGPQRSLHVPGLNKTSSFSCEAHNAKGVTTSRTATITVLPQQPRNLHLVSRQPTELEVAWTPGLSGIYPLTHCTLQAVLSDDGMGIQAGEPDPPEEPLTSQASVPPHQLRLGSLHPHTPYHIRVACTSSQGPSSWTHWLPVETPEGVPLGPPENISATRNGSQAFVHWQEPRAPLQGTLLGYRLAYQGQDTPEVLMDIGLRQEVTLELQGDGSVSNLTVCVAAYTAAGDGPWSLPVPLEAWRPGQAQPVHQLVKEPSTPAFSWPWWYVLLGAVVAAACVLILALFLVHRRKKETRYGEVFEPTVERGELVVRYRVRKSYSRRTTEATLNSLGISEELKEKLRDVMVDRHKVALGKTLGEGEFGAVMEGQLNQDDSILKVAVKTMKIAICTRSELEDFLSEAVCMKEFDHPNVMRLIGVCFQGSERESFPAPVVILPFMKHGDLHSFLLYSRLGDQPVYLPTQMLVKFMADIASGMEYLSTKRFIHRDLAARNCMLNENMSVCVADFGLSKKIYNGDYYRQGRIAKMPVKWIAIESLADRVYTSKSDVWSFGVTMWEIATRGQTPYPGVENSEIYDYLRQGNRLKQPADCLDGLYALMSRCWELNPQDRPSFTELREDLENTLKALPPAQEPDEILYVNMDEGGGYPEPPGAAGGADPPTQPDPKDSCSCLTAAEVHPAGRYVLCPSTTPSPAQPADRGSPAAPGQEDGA
The target of assay [16] is Platelet-derived growth factor receptor beta (Homo sapiens) (UniProt P09619). As to the kind of experiment: Binding affinity to human PDGFRbeta at 50 nM by cell-based competition binding assay relative to control in presence of DTT.
Platelet-derived growth factor receptor beta (Homo sapiens), sequence (P09619 whole entry): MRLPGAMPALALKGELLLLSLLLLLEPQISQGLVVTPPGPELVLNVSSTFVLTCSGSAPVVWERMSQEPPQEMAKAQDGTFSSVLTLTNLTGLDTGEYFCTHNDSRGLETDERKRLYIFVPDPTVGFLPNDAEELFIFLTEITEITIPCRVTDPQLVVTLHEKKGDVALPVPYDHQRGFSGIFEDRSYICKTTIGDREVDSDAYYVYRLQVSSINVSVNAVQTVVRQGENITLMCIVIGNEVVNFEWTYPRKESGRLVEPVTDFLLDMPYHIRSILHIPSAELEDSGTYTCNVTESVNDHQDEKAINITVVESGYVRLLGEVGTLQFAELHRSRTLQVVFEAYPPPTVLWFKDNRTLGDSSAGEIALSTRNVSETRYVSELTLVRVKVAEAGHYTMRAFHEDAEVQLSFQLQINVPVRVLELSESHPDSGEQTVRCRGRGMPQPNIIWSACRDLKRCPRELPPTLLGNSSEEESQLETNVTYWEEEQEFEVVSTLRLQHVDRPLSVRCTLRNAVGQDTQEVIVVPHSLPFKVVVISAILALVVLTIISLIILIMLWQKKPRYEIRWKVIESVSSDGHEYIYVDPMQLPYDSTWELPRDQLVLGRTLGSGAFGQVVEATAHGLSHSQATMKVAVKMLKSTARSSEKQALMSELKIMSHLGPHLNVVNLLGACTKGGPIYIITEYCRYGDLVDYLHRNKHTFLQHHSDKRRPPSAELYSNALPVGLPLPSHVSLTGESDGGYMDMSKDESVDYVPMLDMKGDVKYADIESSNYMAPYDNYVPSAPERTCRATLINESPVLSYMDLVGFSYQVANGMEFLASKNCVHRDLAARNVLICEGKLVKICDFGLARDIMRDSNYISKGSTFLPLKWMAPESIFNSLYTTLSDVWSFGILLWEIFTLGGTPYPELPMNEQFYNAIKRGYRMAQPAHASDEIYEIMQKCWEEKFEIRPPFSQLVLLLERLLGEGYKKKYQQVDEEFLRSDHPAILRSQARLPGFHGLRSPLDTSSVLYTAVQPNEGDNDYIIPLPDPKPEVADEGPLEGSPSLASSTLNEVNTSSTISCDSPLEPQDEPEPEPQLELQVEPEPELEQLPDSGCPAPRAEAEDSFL
Assay [17] deals with cAMP-dependent protein kinase catalytic subunit alpha (Homo sapiens) (UniProt P17612). As to the kind of experiment: Binding affinity to human PKACalpha at 50 nM by cell-based competition binding assay relative to control in presence of DTT.

*1 amine or outer side, *2 acyl side, *3 side chain or, on linkers, in order; H or OH if unused. Where a SMILES comes first, the peptide text is derived from it. Bridges are numbered along the chain shown (N, C = ends). [ ]: non-standard residue; d: D form. The star is where a group is joined. Staurosporine = CO[C@@H]1[C@H](N(C)*)C[C@H]2O[C@]1(C)n1c3ccccc3c3c4c(c5c6ccccc6n2c5c31)C(=O)NC4; Suc = O=C(CCC(=O)[*:2])[*:1]; Dap = NC[C@H](N)C(=O)O; βAla = NCCC(=O)O

Phosphatidylinositol 4-phosphate 3-kinase C2 domain-containing subunit beta (Homo sapiens), sequence (O00750 whole entry, the tested form may be a part, canonical isoform): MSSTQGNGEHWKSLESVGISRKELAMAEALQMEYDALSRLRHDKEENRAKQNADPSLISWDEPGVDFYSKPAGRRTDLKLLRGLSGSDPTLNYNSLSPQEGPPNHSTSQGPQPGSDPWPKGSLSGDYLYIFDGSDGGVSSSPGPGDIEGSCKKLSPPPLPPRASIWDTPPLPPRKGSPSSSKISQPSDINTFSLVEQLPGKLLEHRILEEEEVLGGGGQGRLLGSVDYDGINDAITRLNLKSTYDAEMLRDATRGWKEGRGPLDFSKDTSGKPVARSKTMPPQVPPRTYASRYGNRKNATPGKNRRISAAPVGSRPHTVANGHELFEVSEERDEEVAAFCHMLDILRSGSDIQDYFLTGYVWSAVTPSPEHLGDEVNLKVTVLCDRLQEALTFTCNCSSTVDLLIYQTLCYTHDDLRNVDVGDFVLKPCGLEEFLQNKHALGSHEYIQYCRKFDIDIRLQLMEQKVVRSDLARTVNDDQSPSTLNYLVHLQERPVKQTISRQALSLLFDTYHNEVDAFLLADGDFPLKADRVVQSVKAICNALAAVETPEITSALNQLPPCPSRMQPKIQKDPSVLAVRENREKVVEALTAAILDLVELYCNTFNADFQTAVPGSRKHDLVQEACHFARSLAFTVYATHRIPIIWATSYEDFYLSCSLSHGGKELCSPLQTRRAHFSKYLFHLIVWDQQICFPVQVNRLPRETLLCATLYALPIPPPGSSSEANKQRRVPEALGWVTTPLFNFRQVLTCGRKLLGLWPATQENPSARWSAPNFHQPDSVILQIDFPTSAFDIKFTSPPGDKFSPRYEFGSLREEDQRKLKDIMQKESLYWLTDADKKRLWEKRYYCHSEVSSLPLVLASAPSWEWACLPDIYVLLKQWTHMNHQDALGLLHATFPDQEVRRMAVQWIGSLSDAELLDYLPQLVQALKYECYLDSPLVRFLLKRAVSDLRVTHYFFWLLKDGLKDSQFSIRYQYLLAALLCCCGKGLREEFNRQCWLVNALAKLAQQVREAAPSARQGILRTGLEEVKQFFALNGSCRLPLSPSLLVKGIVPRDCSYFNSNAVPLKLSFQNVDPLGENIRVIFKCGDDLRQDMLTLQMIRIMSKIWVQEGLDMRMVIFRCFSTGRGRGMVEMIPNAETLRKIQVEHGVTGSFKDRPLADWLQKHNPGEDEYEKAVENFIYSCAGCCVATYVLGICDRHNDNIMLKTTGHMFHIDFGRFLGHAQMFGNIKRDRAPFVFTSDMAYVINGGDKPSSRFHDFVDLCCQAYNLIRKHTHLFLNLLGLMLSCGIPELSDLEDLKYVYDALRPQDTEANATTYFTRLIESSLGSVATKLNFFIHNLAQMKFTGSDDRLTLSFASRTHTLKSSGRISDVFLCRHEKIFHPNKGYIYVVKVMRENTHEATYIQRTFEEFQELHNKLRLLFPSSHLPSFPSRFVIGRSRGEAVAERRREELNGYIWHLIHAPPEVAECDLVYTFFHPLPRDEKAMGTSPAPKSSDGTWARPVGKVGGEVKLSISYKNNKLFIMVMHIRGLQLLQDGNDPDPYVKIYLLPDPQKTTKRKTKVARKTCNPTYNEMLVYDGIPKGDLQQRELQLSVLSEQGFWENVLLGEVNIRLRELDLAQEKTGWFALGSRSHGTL
Cyclin-dependent kinase 3 (Homo sapiens), sequence (Q00526 whole entry, looked up): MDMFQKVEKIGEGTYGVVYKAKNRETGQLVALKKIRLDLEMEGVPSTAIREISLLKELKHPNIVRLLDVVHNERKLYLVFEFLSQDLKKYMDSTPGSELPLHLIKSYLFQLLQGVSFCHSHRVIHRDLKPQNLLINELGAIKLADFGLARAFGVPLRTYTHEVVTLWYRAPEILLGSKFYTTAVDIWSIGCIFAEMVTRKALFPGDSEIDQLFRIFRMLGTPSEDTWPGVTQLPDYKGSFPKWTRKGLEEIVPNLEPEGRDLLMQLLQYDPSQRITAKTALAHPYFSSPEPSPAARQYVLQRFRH

Turning to `CO[C@@H]1[C@H](N(C)C(=O)CCC(=O)NCCC(=O)NCCC(=O)NCCC(N)=O)C[C@H]2O[C@]1(C)n1c3ccccc3c3c4c(c5c6ccccc6n2c5c31)C(=O)NC4`, the Activity in [1] was 98%; in assay [2], 100%; in [3] it was 87%; in [5], 100%; in assay [6], 82%; in [7], 34%. Further, in assay [8], the Activity amounted to 75%. Also, in assay [4], the Selectivity ratio worked out at 84.
Take `CO[C@@H]1[C@H](N(C)C(=O)CCC(=O)NCCC(=O)NCCC(=O)NCCC(=O)NCCC(=O)NCCC(=O)NCCC(=O)NCCC(=O)N[C@H]2CSSC[C@@H](C(=O)NCC(N)=O)NC(=O)CNC(=O)[C@H](Cc3ccccc3)NC(=O)[C@H](C(C)C)NC(=O)[C@H](CCCNC(=N)N)NC(=O)[C@H](Cc3ccccc3)NC(=O)[C@H](C(C)C)NC2=O)C[C@H]2O[C@]1(C)n1c3ccccc3c3c4c(c5c6ccccc6n2c5c31)C(=O)NC4` ({Staurosporine-Suc-βAla-βAla-βAla-βAla-βAla-βAla-βAla}-CVFRVFGCG-NH2; disulfide 1-8): the Activity in assay [9] came out at 100%; in [10] it was 96%; in assay [11], 100%; in assay [12], 0.65%; in assay [13], 40%; in assay [14], 87%.
Regarding `CO[C@@H]1[C@H](N(C)C(=O)CCC(=O)NCCC(=O)NCCC(=O)NCCC(=O)NCCC(=O)NCCC(=O)NCCC(=O)NCCC(=O)N[C@H]2CNC(=O)C[C@@H](C(N)=O)NC(=O)CNC(=O)[C@H](Cc3ccccc3)NC(=O)[C@H](C(C)C)NC(=O)[C@H](CCCNC(=N)N)NC(=O)[C@H](Cc3ccccc3)NC(=O)[C@H](C(C)C)NC2=O)C[C@H]2O[C@]1(C)n1c3ccccc3c3c4c(c5c6ccccc6n2c5c31)C(=O)NC4` ({Staurosporine-Suc-βAla-βAla-βAla-βAla-βAla-βAla-βAla}-[Dap]VFRVFGD-NH2; lactam 1-8), the results for the Activity in [15], in assay [16] and in assay [17] were 81%, 23% and 10%, respectively.
